Results taken from ChEMBL document CHEMBL5385966, “Synthesis and biological evaluation of new naphthalimide-thiourea derivatives as potent antimicrobial agents active against multidrug-resistant Staphylococcus aureus and Mycobacterium tuberculosis” (RSC Med Chem, 2024).
≈ marks a conversion by molar mass, not a printed value. Calls of active or inactive are those of the source. The rule behind the calls is not given here.

How the values were obtained:
[1] = system: Escherichia coli; assay: Antibacterial activity against Escherichia coli ATCC 25922 assessed as bacterial growth inhibition incubated for 16 to 18 hrs by CLSI based antibiotic susceptibility testing method; assay type: functional, organism-based; conditions: time 16-18 hrs
Summary of the method: (§1)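 Broth microdilution in cation-adjusted Mueller-Hinton broth. Compounds were tested at […], with levofloxacin as reference and medium-only controls. Plates were incubated at 37 °C for 16-18 h. MIC was the lowest concentration with no visible growth; three independent determinations, each in duplicate.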

[2] = system: Acinetobacter baumannii; assay: Antibacterial activity against Acinetobacter baumannii BAA 1605 assessed as bacterial growth inhibition incubated for 16 to 18 hrs by CLSI based antibiotic susceptibility testing method; assay type: functional, organism-based; conditions: time 16-18 hrs; summary of the method: as §1
[3] = system: Mycobacterium tuberculosis; assay: Antimycobacterial activity against Mycobacterium tuberculosis H37Rv ATCC 27294 assessed as bacterial growth inhibition incubated for 7 days by resazurin dye based broth microdilution method; assay type: functional; conditions: H37Rv ATCC 27294, 168 h, time 7 day
Summary of the method: (§2)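 Broth microdilution in Middlebrook 7H9 with 10% ADC-Tween-80 (0.2% glycerol, 0.05% Tween-80), inoculum ~10⁶ cfu/mL. Compounds came from 10 mg/mL DMSO stocks and were tested as two-fold serial dilutions at 37 °C, 7 days for M. tuberculosis H37Rv and 72 h for NTM. Growth was read visually with PrestoBlue resazurin dye; MIC was the lowest concentration preventing growth. Triplicate determinations, each in duplicate.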

[4] = system: Pseudomonas aeruginosa; assay: Antibacterial activity against Pseudomonas aeruginosa ATCC 27853 assessed as bacterial growth inhibition incubated for 16 to 18 hrs by CLSI based antibiotic susceptibility testing method; assay type: functional, organism-based; conditions: time 16-18 hrs; summary of the method: as §1
[5] = system: Klebsiella pneumoniae; assay: Antibacterial activity against Klebsiella pneumoniae BAA 1705 assessed as bacterial growth inhibition incubated for 16 to 18 hrs by CLSI based antibiotic susceptibility testing method; assay type: functional, organism-based; conditions: time 16-18 hrs; summary of the method: as §1
[6] = system: Mycolicibacterium fortuitum; assay: Antimycobacterial activity against Mycobacterium fortuitum ATCC 6841 assessed as bacterial growth inhibition incubated for 72 hrs by resazurin dye based broth microdilution method; assay type: functional, organism-based; summary of the method: as §2
[7] = system: Staphylococcus aureus; assay: Antibacterial activity against Staphylococcus aureus ATCC 29213 assessed as bacterial growth inhibition incubated for 16 to 18 hrs by CLSI based antibiotic susceptibility testing method; assay type: functional; conditions: time 16-18 hrs; summary of the method: as §1
[8] = system: Mycobacteroides abscessus; assay: Antimycobacterial activity against Mycobacterium abscessus ATCC 19977 assessed as bacterial growth inhibition incubated for 72 hrs by resazurin dye based broth microdilution method; assay type: functional, organism-based; summary of the method: as §2
[9] = system: Mycobacteroides chelonae; assay: Antimycobacterial activity against Mycobacteroides chelonae ATCC 35752 assessed as bacterial growth inhibition incubated for 72 hrs by resazurin dye based broth microdilution method; assay type: functional, organism-based; summary of the method: as §2

Row | SMILES | growth inhibition (GI) [1] | growth inhibition (GI) [2] | MIC [3] | growth inhibition (GI) [4] | growth inhibition (GI) [5] | growth inhibition (GI) [6] | MIC [7] | growth inhibition (GI) [8] | growth inhibition (GI) [9]
1 | O=C1c2cccc3cccc(c23)C(=O)N1CCN1CCN(C(=S)NC23CC4CC(CC(C4)C2)C3)CC1 | inactive | inactive | > 64 µg/mL | inactive | inactive | inactive | > 64 µg/mL | inactive | inactive
2 | O=C1c2cccc3cccc(c23)C(=O)N1CCN1CCN(C(=S)Nc2cccc(Cl)c2)CC1 | inactive | inactive | > 64 µg/mL | inactive | inactive | inactive | > 64 µg/mL | inactive | inactive
3 | COc1ccc(NC(=S)N2CCN(CCN3C(=O)c4cccc5cccc(c45)C3=O)CC2)cc1 | inactive | inactive | > 64 µg/mL | inactive | inactive | inactive | > 64 µg/mL | inactive | inactive
4 | O=C(CN1C(=O)c2cccc3cccc(c23)C1=O)N1CCN(C(=S)Nc2cccc(Cl)c2)CC1 | inactive | inactive | 32 µg/mL (≈ 64.9 µM) | inactive | inactive | inactive | > 64 µg/mL | inactive | inactive
5 | O=C(CCN1C(=O)c2cccc3cccc(c23)C1=O)N1CCN(C(=S)Nc2ccccc2Cl)CC1 | inactive | inactive | > 64 µg/mL | inactive | inactive | inactive | > 64 µg/mL | inactive | inactive
6 | O=C(CCN1C(=O)c2cccc3cccc(c23)C1=O)NC1CCN(C(=S)Nc2ccccc2)CC1 | inactive | inactive | 64 µg/mL (≈ 132 µM) | inactive | inactive | inactive | > 64 µg/mL | inactive | inactive
7 | O=C(CCN1C(=O)c2cccc3cccc(c23)C1=O)N1CCN(C(=S)Nc2ccc(Cl)cc2)CC1 | inactive | inactive | 64 µg/mL (≈ 126 µM) | inactive | inactive | inactive | > 64 µg/mL | inactive | inactive
8 | NNC(=O)c1ccncc1 [ISONIAZID] |  |  | 0.03 µg/mL (≈ 0.219 µM) |  |  | inactive |  | inactive | inactive
9 | CO[C@H]1/C=C/O[C@@]2(C)Oc3c(C)c(O)c4c(O)c(c(/C=N/N5CCN(C)CC5)c(O)c4c3C2=O)NC(=O)/C(C)=C\C=C\[C@H](C)[C@H](O)[C@@H](C)[C@@H](O)[C@@H](C)[C@H](OC(C)=O)[C@@H]1C [RIFAMPIN] |  |  | 0.03 µg/mL (≈ 0.0365 µM) |  |  | inactive |  | inactive | inactive
10 | CCCCCCCNC(=S)N1CCN(CCN2C(=O)c3cccc4cccc(c34)C2=O)CC1 | inactive | inactive | 64 µg/mL (≈ 137 µM) | inactive | inactive | inactive | > 64 µg/mL | inactive | inactive
11 | CCN=C(S)N1CCN(CCN2C(=O)c3cccc4cccc(c34)C2=O)CC1 | inactive | inactive | 64 µg/mL (≈ 161 µM) | inactive | inactive | inactive | > 64 µg/mL | inactive | inactive
12 | CC[C@@H](CO)NCCN[C@@H](CC)CO [ETHAMBUTOL] |  |  | 2 µg/mL (≈ 9.79 µM) |  |  | inactive |  | inactive | inactive
13 | Cc1ccc(NC(=S)N2CCN(C(=O)CN3C(=O)c4cccc5cccc(c45)C3=O)CC2)cc1 | inactive | inactive | 64 µg/mL (≈ 135 µM) | inactive | inactive | inactive | > 64 µg/mL | inactive | inactive
14 | O=C(CN1C(=O)c2cccc3cccc(c23)C1=O)NC1CCN(C(=S)Nc2ccc(Cl)cc2)CC1 | inactive | inactive | > 64 µg/mL | inactive | inactive | inactive | > 64 µg/mL | inactive | inactive
15 | CN[C@@H]1[C@H](O[C@H]2[C@H](O[C@H]3[C@H](O)[C@@H](O)[C@H](N=C(N)N)[C@@H](O)[C@@H]3N=C(N)N)O[C@@H](C)[C@]2(O)C=O)O[C@@H](CO)[C@H](O)[C@H]1O [STREPTOMYCIN] |  |  | 1 µg/mL (≈ 1.72 µM) |  |  | inactive |  | inactive | inactive
16 | O=C1c2cccc3cccc(c23)C(=O)N1CCN1CCN(C(=S)Nc2ccc(Cl)cc2)CC1 | inactive | inactive | > 64 µg/mL | inactive | inactive | inactive | > 64 µg/mL | inactive | inactive
17 | O=C(Nc1ccc(Cl)cc1)N1CCN(CCN2C(=O)c3cccc4cccc(c34)C2=O)CC1 | inactive | inactive | 8 µg/mL (≈ 17.3 µM) | inactive | inactive | inactive | > 64 µg/mL | inactive | inactive
18 | O=C1c2cccc3cccc(c23)C(=O)N1CCN1CCN(C(=S)Nc2cccnc2)CC1 | inactive | inactive | > 64 µg/mL | inactive | inactive | inactive | > 64 µg/mL | inactive | inactive
19 | O=C(CN1C(=O)c2cccc3cccc(c23)C1=O)N1CCN(C(=S)Nc2ccccc2)CC1 | inactive | inactive | 16 µg/mL (≈ 34.9 µM) | inactive | inactive | inactive | > 64 µg/mL | inactive | inactive
20 | O=C(Nc1ccccc1)N1CCN(CCN2C(=O)c3cccc4cccc(c34)C2=O)CC1 | inactive | inactive | 32 µg/mL (≈ 74.7 µM) | inactive | inactive | inactive | 8 µg/mL (≈ 18.7 µM) | inactive | inactive
21 | COc1ccc(NC(=S)N2CCN(C(=O)CCN3C(=O)c4cccc5cccc(c45)C3=O)CC2)cc1 | inactive | inactive | 8 µg/mL (≈ 15.9 µM) | inactive | inactive | inactive | > 64 µg/mL | inactive | inactive
22 | O=C1c2cccc3cccc(c23)C(=O)N1CCN1CCN(C(=S)Nc2ccccc2Cl)CC1 | inactive | inactive | > 64 µg/mL | inactive | inactive | inactive | > 64 µg/mL | inactive | inactive
23 | NCC[C@H](O)C(=O)N[C@@H]1C[C@H](N)[C@@H](O[C@H]2O[C@H](CN)[C@@H](O)[C@H](O)[C@H]2O)[C@H](O)[C@H]1O[C@H]1O[C@H](CO)[C@@H](O)[C@H](N)[C@H]1O [AMIKACIN] |  |  | 0.5 µg/mL (≈ 0.854 µM) |  |  | inactive |  | inactive | inactive
